The values that follow come from ChEMBL document CHEMBL4049460, “Trisubstituted Imidazoles with a Rigidized Hinge Binding Motif Act As Single Digit nM Inhibitors of Clinically Relevant EGFR L858R/T790M and L858R/T790M/C797S Mutants: An Example of Target Hopping” (J Med Chem, 2017).

For orientation: IC50 means the point on the concentration scale where inhibition reaches its midpoint. In general, solubility refers to the concentration that dissolves in the medium under given conditions. In general, Kd refers to a measure of binding affinity in units of concentration. High values mean a looser complex, low ones a tighter complex.

Data set [1] has as its target T1, Epidermal growth factor receptor (Homo sapiens, UniProt P00533). Nature of the data set: Inhibition of recombinant human GST-tagged wild type EGFR ( 668 to 1210 residues) cytoplasmic domain expressed in baculovirus expression system preincubated for 20 mins followed by addition of [33P]-ATP measured after 2 hrs by filter-binding method. Conditions: read-out: IC50.

Data set [2] can be described thus: Drug metabolism in human liver microsomes assessed as parent compound remaining at 100 uM after 4 hrs in presence of NADPH regenerating system by LC-MS analysis. The data set is classed as ADME, microsome. Conditions: read-out: Stability. Background: Microsomes from liver hold many membrane-bound enzymes, among them those of drug oxidation.
Data set [3] is described as follows: Solubility of the compound at pH 7.5 by UV-HPLC analysis. The data set is classed as physicochemical. Conditions: buffer, read-out: solubility. Put shortly:
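Solubility measured in the kinase assay buffer (pH 7.5); concentration determined by HPLC with UV detection.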

Data set [4] is filed under the species Homo sapiens. The data set is described as follows: Selectivity ratio of IC50 for EGFR L858R/T790M double mutant (unknown origin) to IC50 for wild-type EGFR (unknown origin).
Data set [5] deals with T1, Epidermal growth factor receptor. The data set is described as follows: Binding affinity to wild-type human EGFR (669 to 1011 residues) expressed in bacterial system incubated for 1 hr. The data set is classed as ADME. The essentials:
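Competition binding of inhibitor against an immobilized active-site-directed ligand; Kd read out. Compound and kinase combined and equilibrated for 1 h without dilution (study arm C).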

Data set [6] has the same target. The data set is described as follows: Binding affinity to wild-type human EGFR (669 to 1011 residues) expressed in bacterial system preincubated for 1 hr followed by 30 fold dilution measured after 5 hrs. It is filed as ADME. Put shortly:
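Competition binding against an immobilized active-site-directed ligand; Kd read out. Compound and kinase combined and equilibrated 1 h, then diluted 30-fold in reaction buffer and equilibrated a further 5 h (study arm B).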

Data set [7] addresses Epidermal growth factor receptor (Homo sapiens, UniProt P00533, L858R). The data set is described as follows: Binding affinity to human EGFR L858R mutant (669 to 1011 residues) expressed in bacterial system preincubated for 1 hr followed by 30 fold dilution measured after 5 hrs. The essentials:
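Competition binding: compound's ability to displace an immobilized, active-site-directed ligand from the kinase, reported as Kd. Compound and kinase were equilibrated 1 h, diluted 30-fold in reaction buffer, then equilibrated a further 5 h before read-out.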

The species named for data set [8] is Homo sapiens. Nature of the data set: Inhibition of recombinant human N-terminally GST-His6 tagged EGFR 746-750 deletion mutant (M672 to A1210 residues) C-terminal fragment harboring 3C cleavage site expressed in Baculovirus infected Sf9 cells assessed as residual activity at 1 uM in presence of [33-gamma]-ATP after 60 mins by scintillation counting method relative to control.

The species named for data set [9] is Homo sapiens. Nature of the data set: Inhibition of recombinant human N-terminally GST-His6 tagged EGFR del 747-752/P753S mutant (H672 to A1210 residues) C-terminal fragment harboring 3C cleavage site expressed in Baculovirus infected Sf9 cells assessed as residual activity at 1 uM in presence of [33-gamma]-ATP after 60 mins by scintillation counting method relative to control.

Data set [10] deals with Epidermal growth factor receptor (Homo sapiens), P00533 [G719S]. The data set is described as follows: Inhibition of recombinant human N-terminally GST-His6 tagged EGFR G719S mutant (H672 to A1210 residues) C-terminal fragment harboring 3C cleavage site expressed in Baculovirus infected Sf9 cells assessed as residual activity at 1 uM in presence of [33-gamma]-ATP after 60 mins by scintillation counting method relative to control.

For a further data set, the target named is EGFR (wild-type) (Homo sapiens, UniProt P00533). The data set is described as follows: Inhibition of recombinant wild-type human N-terminally GST-His6 tagged EGFR (H672 to A1210 residues) C-terminal fragment harboring 3C cleavage site expressed in Baculovirus infected Sf9 cells assessed as residual activity at 1 uM in presence of [33-gamma]-ATP after 60 mins by scintillation counting method relative to control. Conditions: read-out: Activity.

The target of data set [11] is Receptor tyrosine-protein kinase erbB-4 (Homo sapiens) (UniProt Q15303). Nature of the data set: Inhibition of recombinant human N-terminally GST-His6 tagged ERBB4 (R676 to V1307 residues) C-terminal fragment harboring thrombin cleavage site expressed in Baculovirus infected Sf9 cells assessed as residual activity at 1 uM in presence of [33-gamma]-ATP after 60 mins by scintillation counting method relative to control.
Receptor tyrosine-protein kinase erbB-4 (Homo sapiens), sequence (Q15303 whole entry, the tested form may be a part): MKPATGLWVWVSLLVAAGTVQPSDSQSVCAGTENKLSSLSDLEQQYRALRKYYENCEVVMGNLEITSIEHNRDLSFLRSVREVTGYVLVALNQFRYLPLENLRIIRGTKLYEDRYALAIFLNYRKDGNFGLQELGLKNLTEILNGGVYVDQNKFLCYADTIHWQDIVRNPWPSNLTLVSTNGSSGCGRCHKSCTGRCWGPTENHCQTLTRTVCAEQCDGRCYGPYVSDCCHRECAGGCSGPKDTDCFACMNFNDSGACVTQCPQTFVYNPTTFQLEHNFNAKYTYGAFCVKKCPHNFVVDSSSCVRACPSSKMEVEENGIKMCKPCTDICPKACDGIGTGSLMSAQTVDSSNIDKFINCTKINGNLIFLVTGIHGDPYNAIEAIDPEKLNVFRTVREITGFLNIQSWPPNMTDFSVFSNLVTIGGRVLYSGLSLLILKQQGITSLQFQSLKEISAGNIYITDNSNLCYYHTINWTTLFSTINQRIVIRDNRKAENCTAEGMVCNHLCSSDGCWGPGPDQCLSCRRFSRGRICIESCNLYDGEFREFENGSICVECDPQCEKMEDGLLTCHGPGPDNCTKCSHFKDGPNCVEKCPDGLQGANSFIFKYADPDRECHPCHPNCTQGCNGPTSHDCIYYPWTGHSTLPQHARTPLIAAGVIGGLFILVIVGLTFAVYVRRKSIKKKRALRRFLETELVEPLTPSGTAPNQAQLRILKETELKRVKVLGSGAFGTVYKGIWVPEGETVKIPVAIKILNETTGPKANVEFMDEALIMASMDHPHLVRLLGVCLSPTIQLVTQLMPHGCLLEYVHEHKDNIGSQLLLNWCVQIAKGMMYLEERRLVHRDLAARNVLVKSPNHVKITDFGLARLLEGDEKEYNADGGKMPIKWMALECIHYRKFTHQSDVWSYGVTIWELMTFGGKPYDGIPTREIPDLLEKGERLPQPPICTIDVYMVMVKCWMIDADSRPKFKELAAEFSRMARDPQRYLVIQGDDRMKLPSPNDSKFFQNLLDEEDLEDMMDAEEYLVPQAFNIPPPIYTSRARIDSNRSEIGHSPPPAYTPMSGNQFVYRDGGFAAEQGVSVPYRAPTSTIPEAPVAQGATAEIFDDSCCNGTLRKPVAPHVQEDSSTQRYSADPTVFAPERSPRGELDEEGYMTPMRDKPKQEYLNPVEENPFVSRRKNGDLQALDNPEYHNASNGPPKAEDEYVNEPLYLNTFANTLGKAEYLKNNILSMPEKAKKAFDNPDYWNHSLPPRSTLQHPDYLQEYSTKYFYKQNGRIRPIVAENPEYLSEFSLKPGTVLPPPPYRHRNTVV

Data set [12] addresses Cytoplasmic tyrosine-protein kinase BMX (Homo sapiens) (UniProt P51813). Nature of the data set: Inhibition of BMX (unknown origin) assessed as residual activity at 1 uM in presence of [33-gamma]-ATP after 60 mins by scintillation counting method relative to control.
For data set [13], the target named is Tyrosine-protein kinase BTK (Homo sapiens) (UniProt Q06187). Nature of the data set: Inhibition of recombinant full-length human N-terminally GST-HIS6 tagged BTK (M1 to S659 residues) harboring 3C-cleavage site expressed in Baculovirus infected Sf9 cells assessed as residual activity at 1 uM in presence of [33-gamma]-ATP after 60 mins by scintillation counting method relative to control.
Tyrosine-protein kinase BTK (Homo sapiens), sequence (Q06187 whole entry, the tested form may be a part): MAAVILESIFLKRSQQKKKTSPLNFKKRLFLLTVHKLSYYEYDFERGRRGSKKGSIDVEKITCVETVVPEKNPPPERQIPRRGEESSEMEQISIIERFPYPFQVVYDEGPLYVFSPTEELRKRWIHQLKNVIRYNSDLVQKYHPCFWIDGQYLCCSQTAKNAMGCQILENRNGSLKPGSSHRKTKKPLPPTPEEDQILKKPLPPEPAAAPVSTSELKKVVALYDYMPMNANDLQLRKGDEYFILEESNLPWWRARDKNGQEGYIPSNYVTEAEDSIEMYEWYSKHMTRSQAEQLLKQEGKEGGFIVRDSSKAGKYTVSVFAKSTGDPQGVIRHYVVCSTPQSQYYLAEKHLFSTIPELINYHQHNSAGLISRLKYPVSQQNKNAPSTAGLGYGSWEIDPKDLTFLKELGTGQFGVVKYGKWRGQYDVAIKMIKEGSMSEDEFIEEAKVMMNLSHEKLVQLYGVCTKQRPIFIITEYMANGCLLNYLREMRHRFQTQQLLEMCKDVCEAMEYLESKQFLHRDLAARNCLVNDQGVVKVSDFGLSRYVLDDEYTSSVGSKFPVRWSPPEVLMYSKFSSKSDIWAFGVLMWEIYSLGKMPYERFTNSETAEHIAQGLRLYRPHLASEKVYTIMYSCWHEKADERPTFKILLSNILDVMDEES

Data set [14] deals with Casein kinase I isoform delta (Homo sapiens) (UniProt P48730). Nature of the data set: Inhibition of CK1 delta (unknown origin) assessed as residual activity at 1 uM in presence of [33-gamma]-ATP after 60 mins by scintillation counting method relative to control.
Casein kinase I isoform delta (Homo sapiens), sequence (P48730 whole entry, looked up, the tested form may be a part, canonical isoform): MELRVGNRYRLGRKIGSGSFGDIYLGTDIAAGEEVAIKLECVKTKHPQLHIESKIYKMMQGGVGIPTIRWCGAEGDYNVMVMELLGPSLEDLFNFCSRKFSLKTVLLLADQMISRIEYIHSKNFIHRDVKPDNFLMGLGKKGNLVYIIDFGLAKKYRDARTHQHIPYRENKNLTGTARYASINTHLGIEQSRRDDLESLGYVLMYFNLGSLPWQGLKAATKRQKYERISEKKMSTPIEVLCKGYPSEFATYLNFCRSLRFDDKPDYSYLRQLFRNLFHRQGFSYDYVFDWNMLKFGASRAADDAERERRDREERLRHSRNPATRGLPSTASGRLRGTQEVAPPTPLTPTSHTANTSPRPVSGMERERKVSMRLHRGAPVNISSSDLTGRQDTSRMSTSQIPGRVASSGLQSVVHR
The target of data set [15] is Mitogen-activated protein kinase 10 (Homo sapiens) (UniProt P53779). Nature of the data set: Inhibition of recombinant full-length human JNK3 (M1 to R426 residues) expressed in Escherichia coli assessed as residual activity at 1 uM in presence of [33-gamma]-ATP after 60 mins by scintillation counting method relative to control.
In data set [16] the target is Misshapen-like kinase 1 (Homo sapiens) (UniProt Q8N4C8). The data set is described as follows: Inhibition of recombinant human N-terminally GST-HIS6 tagged MINK1 (M1 to E320 residues) harboring 3C-cleavage site expressed in Baculovirus infected Sf9 cells assessed as residual activity at 1 uM in presence of [33-gamma]-ATP after 60 mins by scintillation counting method relative to control.
Misshapen-like kinase 1 (Homo sapiens), sequence (Q8N4C8 whole entry, looked up, the tested form may be a part): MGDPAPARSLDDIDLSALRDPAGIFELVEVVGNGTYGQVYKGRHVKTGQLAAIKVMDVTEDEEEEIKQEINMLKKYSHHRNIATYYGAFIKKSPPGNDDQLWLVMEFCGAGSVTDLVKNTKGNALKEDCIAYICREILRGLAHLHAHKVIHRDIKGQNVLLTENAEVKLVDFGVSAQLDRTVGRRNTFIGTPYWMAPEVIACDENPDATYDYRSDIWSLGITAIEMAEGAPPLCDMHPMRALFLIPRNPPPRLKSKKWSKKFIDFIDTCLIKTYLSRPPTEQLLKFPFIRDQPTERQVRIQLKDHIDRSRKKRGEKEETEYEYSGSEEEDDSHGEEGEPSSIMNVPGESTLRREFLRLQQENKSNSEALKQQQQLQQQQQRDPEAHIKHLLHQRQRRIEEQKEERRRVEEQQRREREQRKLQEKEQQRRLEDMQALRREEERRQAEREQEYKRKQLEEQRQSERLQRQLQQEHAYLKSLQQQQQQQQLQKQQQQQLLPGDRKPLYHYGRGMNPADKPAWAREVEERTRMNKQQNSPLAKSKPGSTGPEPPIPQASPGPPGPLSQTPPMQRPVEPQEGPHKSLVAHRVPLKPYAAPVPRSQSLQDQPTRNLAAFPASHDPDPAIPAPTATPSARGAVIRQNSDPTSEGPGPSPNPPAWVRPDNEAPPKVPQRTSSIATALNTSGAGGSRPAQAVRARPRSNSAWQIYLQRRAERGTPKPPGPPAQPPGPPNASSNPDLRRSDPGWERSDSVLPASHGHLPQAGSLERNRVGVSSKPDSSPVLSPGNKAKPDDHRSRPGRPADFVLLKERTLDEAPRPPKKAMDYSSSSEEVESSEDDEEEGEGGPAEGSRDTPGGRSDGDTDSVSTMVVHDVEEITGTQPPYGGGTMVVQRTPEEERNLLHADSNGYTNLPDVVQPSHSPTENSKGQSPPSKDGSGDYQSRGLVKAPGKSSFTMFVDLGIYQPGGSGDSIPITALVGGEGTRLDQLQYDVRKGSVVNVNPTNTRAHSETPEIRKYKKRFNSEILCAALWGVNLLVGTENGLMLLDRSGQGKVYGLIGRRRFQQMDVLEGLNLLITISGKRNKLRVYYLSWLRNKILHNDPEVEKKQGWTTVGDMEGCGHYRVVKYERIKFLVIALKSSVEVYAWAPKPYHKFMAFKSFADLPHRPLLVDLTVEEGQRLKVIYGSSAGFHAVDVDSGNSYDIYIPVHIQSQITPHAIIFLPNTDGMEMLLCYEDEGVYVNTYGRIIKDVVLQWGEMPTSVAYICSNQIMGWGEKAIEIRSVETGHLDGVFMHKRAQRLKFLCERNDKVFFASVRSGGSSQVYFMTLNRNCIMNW

Data set [17] concerns the target Serine/threonine-protein kinase 26 (Homo sapiens) (UniProt Q9P289). The data set is described as follows: Inhibition of recombinant full-length human MST4 (M1 to P416 residues) harboring thrombin cleavage site expressed in Baculovirus infected Sf9 cells assessed as residual activity at 1 uM in presence of [33-gamma]-ATP after 60 mins by scintillation counting method relative to control.

For data set [18], the target named is Tyrosine-protein kinase TXK (Homo sapiens) (UniProt P42681). The data set is described as follows: Inhibition of TXK (unknown origin) assessed as residual activity at 1 uM in presence of [33-gamma]-ATP after 60 mins by scintillation counting method relative to control.
Tyrosine-protein kinase TXK (Homo sapiens), sequence (P42681 whole entry): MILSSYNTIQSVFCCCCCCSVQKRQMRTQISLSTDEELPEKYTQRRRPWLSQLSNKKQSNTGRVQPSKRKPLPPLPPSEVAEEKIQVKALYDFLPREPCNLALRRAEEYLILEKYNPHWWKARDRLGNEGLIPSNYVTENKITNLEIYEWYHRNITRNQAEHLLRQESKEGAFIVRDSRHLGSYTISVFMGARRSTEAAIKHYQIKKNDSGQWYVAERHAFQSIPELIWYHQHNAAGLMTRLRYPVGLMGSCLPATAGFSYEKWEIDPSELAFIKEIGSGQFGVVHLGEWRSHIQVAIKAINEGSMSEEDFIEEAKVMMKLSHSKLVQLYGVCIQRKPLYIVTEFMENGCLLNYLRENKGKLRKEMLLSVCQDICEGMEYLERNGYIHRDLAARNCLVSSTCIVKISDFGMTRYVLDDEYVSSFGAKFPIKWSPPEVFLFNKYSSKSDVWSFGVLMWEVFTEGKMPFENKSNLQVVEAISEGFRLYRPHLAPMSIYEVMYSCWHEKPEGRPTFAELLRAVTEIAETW
Data set [19] addresses Mitogen-activated protein kinase 14 (Homo sapiens, UniProt Q16539). Nature of the data set: Inhibition of p38alpha MAPK (unknown origin) assessed as decrease in ATF2 phosphorylation at Thr69/71 at 1 uM after 1 hr by ELISA.
In data set [20] the test system is Epidermal growth factor receptor (Homo sapiens), P00533 [L858R]. Nature of the data set: Ratio of Kd for human EGFR L858R mutant (669 to 1011 residues) after 1 hr to Kd for human EGFR L858R mutant (669 to 1011 residues) after 6 hrs. The essentials: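 Kd from competition with an immobilized active-site-directed ligand […]. Ratio compares 1 h compound–kinase equilibration against an arm with 6 h overall equilibration.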

Molecules are shown by their SMILES. Converted amounts (≈) assume the structure as drawn.

Mitogen-activated protein kinase 14, sequence (Q16539 whole entry, the tested form may be a part): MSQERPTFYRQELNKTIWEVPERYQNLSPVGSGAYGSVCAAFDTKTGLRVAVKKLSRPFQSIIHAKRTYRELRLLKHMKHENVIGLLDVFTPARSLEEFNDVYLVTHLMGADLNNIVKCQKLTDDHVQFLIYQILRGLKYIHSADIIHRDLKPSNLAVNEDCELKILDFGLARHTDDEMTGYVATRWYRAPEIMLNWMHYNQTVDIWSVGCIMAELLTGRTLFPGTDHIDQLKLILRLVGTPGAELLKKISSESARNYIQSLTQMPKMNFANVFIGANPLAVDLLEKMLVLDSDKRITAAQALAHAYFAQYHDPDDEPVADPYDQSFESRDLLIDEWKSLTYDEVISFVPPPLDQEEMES
Serine/threonine-protein kinase 26 (Homo sapiens), sequence (Q9P289 2-416 limits assumed): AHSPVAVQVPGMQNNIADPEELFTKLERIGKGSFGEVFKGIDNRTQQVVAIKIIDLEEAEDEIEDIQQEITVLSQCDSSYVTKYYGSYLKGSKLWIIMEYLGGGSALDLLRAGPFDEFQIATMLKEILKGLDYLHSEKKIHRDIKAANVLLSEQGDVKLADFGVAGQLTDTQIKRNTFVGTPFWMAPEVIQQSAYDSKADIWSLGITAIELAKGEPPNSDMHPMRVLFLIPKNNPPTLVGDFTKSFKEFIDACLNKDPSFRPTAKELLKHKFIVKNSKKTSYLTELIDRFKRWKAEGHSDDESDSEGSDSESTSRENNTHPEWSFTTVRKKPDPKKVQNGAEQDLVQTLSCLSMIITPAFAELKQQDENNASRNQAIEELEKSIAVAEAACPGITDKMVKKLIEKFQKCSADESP

As to `C=CC(=O)Nc1cccc(-c2c[nH]c3nccc(-c4[nH]c(CCCO)nc4-c4ccc(F)cc4)c23)c1`, the IC50 is below 0.3 nM in [1] and 214 nM in data set [19]. In addition, in [2], the remaining at 4 h, 100 µM was 87%. In addition, the solubility in [3] turned out to be 299 µg/mL (≈ 621 µM). Also, the Ratio IC50 in the data set filed under Homo sapiens [4] was above 40. In addition, the Kd in [5] was 2 nM; in [6], 3.4 nM; in [7] it was 1.8 nM. Further, the Activity in the data set listed under Homo sapiens [8] is 3%; in the data set listed under Homo sapiens [9], 4%; in data set [10], 22%; in data set [11], 4%; in data set [12], 17%; in data set [13], 17%. In addition, the Activity in [14] was found to be 47%; in data set [15] it was 34%; in [16] it was 5%; in data set [17] it was 47%; in data set [18] it was 3%. Moreover, the activity at 1 h, 1 µM on EGFR (wild-type) worked out at 5%. Further, the Ratio in data set [20] lay in the range of 3 to 5.
